Results reported in ChEMBL document CHEMBL1133516, “Biarylpropylsulfonamides as novel, potent potentiators of 2-amino-3- (5-methyl-3-hydroxyisoxazol-4-yl)- propanoic acid (AMPA) receptors” (J Med Chem, 2000).

Molecular target: Glutamate receptor 4 (Homo sapiens, UniProt P48058)
Test: Tested for potentiation towards human iGluR4 receptor expressed in HEK293 cells
Type: functional, cell-based
Outline: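 Human GluR4 flip, stably homomerically expressed in HEK-293 cells. Cells loaded 60 min with 20 µM Fluo3-AM in HEPES buffer (138 mM NaCl, 5 mM CaCl2, 10 mM glucose, pH 7.1-7.3), then washed. Calcium-influx fluorescence read after 100 µM L-glutamate with compound at various concentrations. Responses expressed as % of 100 µM cyclothiazide; EC50 ± SEM calculated.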

Chain of Glutamate receptor 4 (P48058 whole entry): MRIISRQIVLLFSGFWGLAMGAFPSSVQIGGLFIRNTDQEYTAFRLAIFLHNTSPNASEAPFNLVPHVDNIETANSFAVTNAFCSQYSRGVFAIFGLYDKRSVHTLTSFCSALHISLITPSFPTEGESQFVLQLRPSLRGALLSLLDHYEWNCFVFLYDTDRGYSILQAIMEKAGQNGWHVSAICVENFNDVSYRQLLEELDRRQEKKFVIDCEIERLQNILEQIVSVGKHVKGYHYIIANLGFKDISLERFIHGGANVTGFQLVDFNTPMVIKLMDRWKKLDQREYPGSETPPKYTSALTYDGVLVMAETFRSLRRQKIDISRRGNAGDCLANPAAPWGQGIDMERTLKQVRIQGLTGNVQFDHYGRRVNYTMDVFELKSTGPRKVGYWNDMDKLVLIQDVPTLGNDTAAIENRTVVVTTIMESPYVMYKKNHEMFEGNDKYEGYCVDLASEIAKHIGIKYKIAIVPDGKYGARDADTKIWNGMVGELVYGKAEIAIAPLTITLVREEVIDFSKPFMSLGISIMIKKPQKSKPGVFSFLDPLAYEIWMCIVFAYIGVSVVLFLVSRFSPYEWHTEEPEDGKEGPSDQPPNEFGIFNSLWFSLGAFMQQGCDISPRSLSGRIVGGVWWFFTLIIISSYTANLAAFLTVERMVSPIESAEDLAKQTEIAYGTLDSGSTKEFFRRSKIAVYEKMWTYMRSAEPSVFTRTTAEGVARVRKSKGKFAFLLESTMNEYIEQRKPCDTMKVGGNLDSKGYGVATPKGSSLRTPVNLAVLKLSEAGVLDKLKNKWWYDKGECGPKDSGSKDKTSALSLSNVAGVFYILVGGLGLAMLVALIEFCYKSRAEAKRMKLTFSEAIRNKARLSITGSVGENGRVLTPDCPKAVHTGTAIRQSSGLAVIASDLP

| SMILES | EC50 [µM] |
| --- | --- |
| CC(C)S(=O)(=O)NCC(Cc1ccccc1)c1ccc(C(C)(C)C)cc1 (centres undefined) | > 100 |
| CC(CNS(=O)(=O)c1ccccc1)c1ccc(-c2ccccc2F)cc1 (centres undefined) | 62.5 |
| CC(CNS(C)(=O)=O)c1ccc(-c2ccccc2F)cc1 (centres undefined) | 19.6 |
| CC(CNS(=O)(=O)C(C)C)c1ccc(-c2ccc(C(=O)O)cc2)cc1 (centres undefined) | 1.4 |
| CCCCS(=O)(=O)NCC(C)c1ccc(-c2ccccc2F)cc1 (centres undefined) | > 100 |
| CC(C)S(=O)(=O)NCCc1ccc(C(C)(C)C)cc1 | 12.8 |
| CC(CNS(=O)(=O)C(C)C)c1ccc(-c2ccc(N)cc2)cc1 (centres undefined) | 0.13 |
| CC(CNS(=O)(=O)C(C)C)c1ccc(-c2ccc(C#N)cc2)cc1 (centres undefined) | 0.29 |
| O=C(c1ccc2nccnc2c1)N1CCCCC1 [CX516] | > 1000 |
| CC(CNS(=O)(=O)C(C)C)c1ccc(-c2ccc(C(F)(F)F)cc2)cc1 (centres undefined) | > 3 |
| CC(CNS(=O)(=O)C(C)C)c1ccc(-c2ccc(Cl)cc2)cc1 (centres undefined) | > 3 |
| CC(CNS(=O)(=O)Cc1ccccc1)c1ccc(-c2ccccc2F)cc1 (centres undefined) | > 100 |
| CCCC(CNS(=O)(=O)C(C)C)c1ccc(C(C)(C)C)cc1 (centres undefined) | 27.9 |
| CCCS(=O)(=O)NCC(C)c1ccc(-c2ccccc2F)cc1 (centres undefined) | 23.8 |
| CC(C)S(=O)(=O)NCCc1ccc(-c2ccccc2F)cc1 | 7.2 |
| CCS(=O)(=O)NCC(C)c1ccc(-c2ccccc2F)cc1 (centres undefined) | 5.4 |
| CC(C)S(=O)(=O)NCC(CCc1ccccc1)c1ccc(C(C)(C)C)cc1 (centres undefined) | > 100 |
| CC(CNS(=O)(=O)C(F)(F)F)c1ccc(-c2ccccc2F)cc1 (centres undefined) | 32.9 |
| CC(CN)c1ccc(-c2ccccc2F)cc1 (centres undefined) | > 100 |

Next, values leading:

| EC50 [µM] | SMILES |
| --- | --- |
| 1.2 | CC(CNS(=O)(=O)C(C)C)c1ccc(C(C)(C)C)cc1 (centres undefined) |
| 1 | CC(CNS(=O)(=O)C(C)C)c1ccc(-c2ccccc2)cc1 (centres undefined) |
| 0.27 | Cc1ccc(-c2ccc(C(C)CNS(=O)(=O)C(C)C)cc2)cc1 (centres undefined) |
| 4.4 | CC(CNS(=O)(=O)C(C)C)c1ccc(-c2ccccc2F)cc1 (centres undefined) |
| 4 | CC(CNS(=O)(=O)N(C)C)c1ccc(-c2ccccc2F)cc1 (centres undefined) |
| 0.25 | CC(CNS(=O)(=O)C(C)C)c1ccc(-c2ccc(C=O)cc2)cc1 (centres undefined) |
| 2 | CCC(CNS(=O)(=O)C(C)C)c1ccc(C(C)(C)C)cc1 (centres undefined) |
| 4.5 | CC(CNS(C)(=O)=O)c1ccc(-c2ccsc2)cc1 (centres undefined) |
| 0.66 | CC(CNS(=O)(=O)C(C)C)c1ccc(-c2ccsc2)cc1 (centres undefined) |
| 3.8 | NS(=O)(=O)c1cc2c(cc1Cl)NC(C1CC3C=CC1C3)NS2(=O)=O (centres undefined) [CYCLOTHIAZIDE] |
